{"data": "Measured values pooled from the literature", "note": "Lines come from different studies, so protocols differ."}
{"Structure (SMILES)": "C[C@@H](c1ncncc1F)[C@](O)(Cn1cncn1)c1ccc(F)cc1F", "tested on": "Acanthamoeba quina", "test": "parasite growth, resazurin", "conditions": "7 days", "quantity": "IC50", "result": "24.1 µM"}
{"Structure (SMILES)": "Cc1cc(=O)oc2ccc(-c3cc(-c4ccc(Br)cc4)nc(N)n3)c(O)c12", "tested on": "KB", "test": "cell growth or viability, MTT", "conditions": "8 µg/mL, 72 h", "quantity": "inhibition", "result": "2%"}
{"Structure (SMILES)": "COC(=O)COc1ccc(NC(=O)C2(c3ccc(Cl)c(Cl)c3)CC2)cc1", "tested on": "U-937", "test": "cell growth or viability, ATP luminescence", "conditions": "72 h", "quantity": "GI50", "result": "3 µM"}
{"Structure (SMILES)": "COc1ccc(-c2cc(-c3ccc4oc(=O)cc(C)c4c3O)nc(N)n2)cc1", "tested on": "KB", "test": "cell growth or viability, MTT", "conditions": "8 µg/mL, 72 h", "quantity": "inhibition", "result": "0%"}
{"Structure (SMILES)": "C[C@@H]1[C@H](O)[C@@H](C)/C=C/C=C/C=C/C=C/C=C/C=C/C=C/[C@H](O[C@@H]2O[C@H](C)[C@@H](O)[C@H](N)[C@@H]2O)C[C@@H]2O[C@](O)(C[C@@H](O)C[C@@H](O)[C@H](O)CC[C@@H](O)C[C@@H](O)CC(=O)O[C@H]1C)C[C@H](O)[C@H]2C(=O)O", "tested on": "Pichia kudriavzevii", "test": "microbial growth", "test system": "ATCC6258", "quantity": "IC50", "result": "0.54 µg/mL"}
{"Structure (SMILES)": "Cc1cc(=O)oc2ccc(-c3cc(-c4ccc(Cl)cc4)nc(N)n3)c(O)c12", "tested on": "KB", "test": "cell growth or viability, MTT", "conditions": "128 µg/mL, 72 h", "quantity": "inhibition", "result": "60%"}
{"Structure (SMILES)": "COC(=O)COc1ccc(NC(=O)C2(c3ccc(Cl)cc3)CC2)cc1", "tested on": "U-937", "test": "cell growth or viability, ATP luminescence", "conditions": "72 h", "quantity": "GI50", "result": "3.9 µM"}
{"Structure (SMILES)": "CCCCCCCCCCCCCCN1CCN(CC(O)(Cn2cncn2)c2ccc(F)cc2F)CC1 (centres unmarked)", "tested on": "Pichia kudriavzevii", "test": "microbial growth, broth dilution", "test system": "ATCC6258", "conditions": "48 h", "quantity": "MIC", "result": "0.975 µg/mL"}
{"Structure (SMILES)": "COC(=O)COc1ccc(NC(=O)C2(c3ccccc3)CC2)cc1", "tested on": "U-937", "test": "cell growth or viability, ATP luminescence", "conditions": "72 h", "quantity": "GI50", "result": "4.2 µM"}
{"Structure (SMILES)": "C[C@@H]1[C@H](O)[C@@H](C)/C=C/C=C/C=C/C=C/C=C/C=C/C=C/[C@H](O[C@@H]2O[C@H](C)[C@@H](O)[C@H](N)[C@@H]2O)C[C@@H]2O[C@](O)(C[C@@H](O)C[C@@H](O)[C@H](O)CC[C@@H](O)C[C@@H](O)CC(=O)O[C@H]1C)C[C@H](O)[C@H]2C(=O)O", "tested on": "Pichia kudriavzevii", "test": "microbial killing", "test system": "ATCC6258", "quantity": "MFC", "result": "1.35 µM"}
{"Structure (SMILES)": "CC[C@H](C)C[C@H](C)CCCCCCCCC(=O)N[C@H]1C[C@@H](O)[C@@H](NCCN)NC(=O)[C@@H]2[C@@H](O)CCN2C(=O)[C@H]([C@H](O)CCN)NC(=O)[C@H]([C@H](O)[C@@H](O)c2ccc(O)cc2)NC(=O)[C@@H]2C[C@@H](O)CN2C(=O)[C@H]([C@@H](C)O)NC1=O", "tested on": "Pichia kudriavzevii", "test": "microbial growth, broth dilution", "test system": "ATCC6258", "conditions": "48 h", "quantity": "MIC", "result": "0.48 µg/mL"}
{"Structure (SMILES)": "COC(=O)COc1ccc(NC(=O)C2(c3cccc(C)c3)CC2)cc1", "tested on": "U-937", "test": "cell growth or viability, ATP luminescence", "conditions": "72 h", "quantity": "GI50", "result": "> 200 µM"}
{"Structure (SMILES)": "Cc1cc(=O)oc2ccc(-c3cc(-c4cccc(Cl)c4)nc(N)n3)c(O)c12", "tested on": "KB", "test": "cell growth or viability, MTT", "conditions": "8 µg/mL, 72 h", "quantity": "inhibition", "result": "5%"}
{"Structure (SMILES)": "Clc1ccccc1C(c1ccccc1)(c1ccccc1)n1ccnc1", "tested on": "Fusarium solani", "test": "microbial growth, disc diffusion", "conditions": "20000 µg/mL", "quantity": "inhibition zone", "result": "23 mm"}
